Source: ChEMBL document CHEMBL1629536, “Incorporation of piperazino functionality into 1,3-disubstituted urea as the tertiary pharmacophore affording potent inhibitors of soluble epoxide hydrolase with improved pharmacokinetic properties” (J Med Chem, 2010)
Values after ≈ are worked out from the molar mass of the structure shown.

Columns and labels:
[1] = target: T1, Bifunctional epoxide hydrolase 2 (Homo sapiens, UniProt P34913); assay: Inhibition of human recombinant soluble epoxide hydrolase expressed in baculovirus expression system by fluorimetric assay
T1 sequence (P34913 whole entry): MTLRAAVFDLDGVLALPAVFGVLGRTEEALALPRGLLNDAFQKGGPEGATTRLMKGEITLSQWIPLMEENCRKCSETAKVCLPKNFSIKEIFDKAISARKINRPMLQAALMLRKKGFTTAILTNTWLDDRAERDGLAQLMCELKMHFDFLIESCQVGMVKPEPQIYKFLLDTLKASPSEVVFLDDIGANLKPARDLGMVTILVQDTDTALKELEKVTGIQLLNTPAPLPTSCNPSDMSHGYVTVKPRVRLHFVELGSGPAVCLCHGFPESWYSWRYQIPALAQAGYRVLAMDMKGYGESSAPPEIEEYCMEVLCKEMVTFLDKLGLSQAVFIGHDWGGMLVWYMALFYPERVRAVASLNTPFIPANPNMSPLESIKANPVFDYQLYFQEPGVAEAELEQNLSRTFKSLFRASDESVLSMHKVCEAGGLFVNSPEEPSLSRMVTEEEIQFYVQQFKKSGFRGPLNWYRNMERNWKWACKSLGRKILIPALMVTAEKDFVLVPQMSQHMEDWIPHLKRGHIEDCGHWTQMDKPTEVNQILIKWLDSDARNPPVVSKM

[2] = Solubility in sodium phosphate buffer at 0.1 M pH 7.4 at 25 degC; format: physicochemical
[3] = AUC in mouse at 5 mg/kg, po; format: ADME, organism-based; set-up: dose 5 mg/kg, route oral; conditions: plasma
How it was run: (§1)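 Mice dosed by oral gavage at 5 mg/kg in oleic oil triglyceride containing 3% EtOH. Tail-vein blood was sampled before dosing and at 30, 60, 90, 120, 240, 450, 600 and 1440 min, then centrifuged at 3000 rpm, 4°C, 10 min. Plasma was analysed by LC/MS/MS. AUC and t1/2 came from noncompartmental fitting of the concentration-time data.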

[4] = (§2) Half life in mouse at 5 mg/kg, po; format: ADME, organism-based; set-up: dose 5 mg/kg, route oral; conditions: in vivo; how it was run: as §1
[5] = Tmax in mouse at 5 mg/kg, po; format: ADME, organism-based; set-up: dose 5 mg/kg, route oral; conditions: in vivo
[6] = Cmax in mouse at 5 mg/kg, po; format: ADME, organism-based; set-up: dose 5 mg/kg, route oral; conditions: in vivo
Mus musculus = assay: as §2; format: ADME, organism-based; set-up: dose 5 mg/kg, route oral; conditions: in vivo; how it was run: as §1

SMILES	IC50 [1] [µM]	further results
CC(=O)N1CCN(CCCCOc2ccccc2NC(=O)NC23CC4CC(CC(C4)C2)C3)CC1	3.15	
CN1CCN(CCCOc2ccccc2NC(=O)NC23CC4CC(CC(C4)C2)C3)CC1	2.88	
CC(=O)N1CCN(CCCOc2ccccc2NC(=O)NC23CC4CC(CC(C4)C2)C3)CC1	0.994	solubility [2]: 1.78 mg/mL (≈ 3920 µM)
CC(=O)N1CCN(CCCOc2ccc(NC(=O)NC34CC5CC(CC(C5)C3)C4)cc2)CC1	0.0033	solubility [2]: 0.32 mg/mL (≈ 704 µM); AUC [3]: 580 nM·h; half-life [4]: 6 h; Tmax [5]: 0.5 h; Cmax [6]: 0.112 µM
CN1CCN(CCCCOc2ccccc2NC(=O)NC23CC4CC(CC(C4)C2)C3)CC1	5.29	
CN1CCN(CCCCOc2ccc(NC(=O)NC34CC5CC(CC(C5)C3)C4)cc2)CC1	0.0448	
CC(=O)N1CCN(CCCCOc2ccc(NC(=O)NC34CC5CC(CC(C5)C3)C4)cc2)CC1	0.007	solubility [2]: 0.7 mg/mL (≈ 1490 µM); AUC [3]: 670 nM·h; half-life [4]: 14 h; Tmax [5]: 0.5 h; Cmax [6]: 0.084 µM
CC(C)(C)OC(=O)N1CCN(CCCCOc2cccc(NC(=O)NC34CC5CC(CC(C5)C3)C4)c2)CC1	0.0071	solubility [2]: 2.78 mg/mL (≈ 5280 µM); AUC [3]: 85 nM·h; half-life [4]: 59 h; Tmax [5]: 9 h; Cmax [6]: 0.006 µM
CC(C)(C)OC(=O)N1CCN(C(=O)CCCOc2cccc(NC(=O)NC34CC5CC(CC(C5)C3)C4)c2)CC1	0.0215	
CC(C)(C)OC(=O)N1CCN(CCOc2cccc(NC(=O)NC34CC5CC(CC(C5)C3)C4)c2)CC1	0.0028	
CC(C)(C)OC(=O)N1CCN(CCCCCOc2cccc(NC(=O)NC34CC5CC(CC(C5)C3)C4)c2)CC1	0.0117	
COc1cc(C(=O)N2CCN(CCCCOc3cccc(NC(=O)NC45CC6CC(CC(C6)C4)C5)c3)CC2)cc(OC)c1OC	0.0096	
O=C(Nc1cccc(OCCCCN2CCN(C(=O)c3ccc(C(F)(F)F)cc3)CC2)c1)NC12CC3CC(CC(C3)C1)C2	0.0136	
Cc1ccc(S(=O)(=O)N2CCN(CCCCOc3cccc(NC(=O)NC45CC6CC(CC(C6)C4)C5)c3)CC2)cc1	0.0033	
CC(C)(C)OC(=O)N1CCN(CCCOc2ccccc2NC(=O)NC23CC4CC(CC(C4)C2)C3)CC1	0.0394	
CC(C)(C)OC(=O)N1CCN(CCCCOc2ccccc2NC(=O)NC23CC4CC(CC(C4)C2)C3)CC1	0.0165	
CC(C)(C)OC(=O)N1CCN(CCCOc2ccc(NC(=O)NC34CC5CC(CC(C5)C3)C4)cc2)CC1	0.0146	
CC(C)(C)OC(=O)N1CCN(CCCCOc2ccc(NC(=O)NC34CC5CC(CC(C5)C3)C4)cc2)CC1	0.0201	
O=C(O)CCCCCCCCCCCNC(=O)NC12CC3CC(CC(C3)C1)C2		solubility [2]: < 0.125 mg/mL; AUC [3]: 50 nM·h; t1/2 (Mus musculus): 2.1 h

More lines, main results first:

IC50 [1] [µM]	SMILES	further results
0.0231	CN1CCN(CCCOc2cccc(NC(=O)NC34CC5CC(CC(C5)C3)C4)c2)CC1	solubility [2]: 2.21 mg/mL (≈ 5180 µM)
97.5	O=C(Nc1ccccc1OCCCN1CCNCC1)NC12CC3CC(CC(C3)C1)C2	
0.0272	O=C(Nc1cccc(OCCCN2CCNCC2)c1)NC12CC3CC(CC(C3)C1)C2	solubility [2]: 0.81 mg/mL (≈ 1960 µM)
0.0036	CC(=O)N1CCN(CCCOc2cccc(NC(=O)NC34CC5CC(CC(C5)C3)C4)c2)CC1	solubility [2]: 0.34 mg/mL (≈ 748 µM); AUC [3]: 185 nM·h; half-life [4]: 8 h; Tmax [5]: 0.5 h; Cmax [6]: 0.032 µM
0.156	O=C(Nc1ccc(OCCCN2CCNCC2)cc1)NC12CC3CC(CC(C3)C1)C2	
0.0179	CN1CCN(CCCOc2ccc(NC(=O)NC34CC5CC(CC(C5)C3)C4)cc2)CC1	
72.8	O=C(Nc1ccccc1OCCCCN1CCNCC1)NC12CC3CC(CC(C3)C1)C2	
0.0148	O=C(Nc1cccc(OCCCCN2CCNCC2)c1)NC12CC3CC(CC(C3)C1)C2	
0.0133	CN1CCN(CCCCOc2cccc(NC(=O)NC34CC5CC(CC(C5)C3)C4)c2)CC1	
0.0027	CC(=O)N1CCN(CCCCOc2cccc(NC(=O)NC34CC5CC(CC(C5)C3)C4)c2)CC1	solubility [2]: 1.82 mg/mL (≈ 3880 µM)
0.126	O=C(Nc1ccc(OCCCCN2CCNCC2)cc1)NC12CC3CC(CC(C3)C1)C2	
0.0914	O=C(Nc1cccc(OCCCC(=O)N2CCNCC2)c1)NC12CC3CC(CC(C3)C1)C2	
0.0054	CC(=O)N1CCN(C(=O)CCCOc2cccc(NC(=O)NC34CC5CC(CC(C5)C3)C4)c2)CC1	
0.0671	O=C(Nc1cccc(OCCN2CCNCC2)c1)NC12CC3CC(CC(C3)C1)C2	
0.0138	O=C(Nc1cccc(OCCCCCN2CCNCC2)c1)NC12CC3CC(CC(C3)C1)C2	
0.0078	CN1CCN(CCOc2cccc(NC(=O)NC34CC5CC(CC(C5)C3)C4)c2)CC1	
0.0115	CN1CCN(CCCCCOc2cccc(NC(=O)NC34CC5CC(CC(C5)C3)C4)c2)CC1	
0.0028	CC(=O)N1CCN(CCCCCOc2cccc(NC(=O)NC34CC5CC(CC(C5)C3)C4)c2)CC1	
0.006	CC(=O)N1CCN(CCOc2cccc(NC(=O)NC34CC5CC(CC(C5)C3)C4)c2)CC1	solubility [2]: 0.52 mg/mL (≈ 1180 µM)
0.0029	CC(C)(C)OC(=O)N1CCN(CCCOc2cccc(NC(=O)NC34CC5CC(CC(C5)C3)C4)c2)CC1	solubility [2]: 0.54 mg/mL (≈ 1050 µM); AUC [3]: 100 nM·h; half-life [4]: 23 h; Tmax [5]: 0.5 h; Cmax [6]: 0.006 µM
0.0018	O=C(Nc1cccc(OCCCCN2CCN(C(=O)C(F)(F)F)CC2)c1)NC12CC3CC(CC(C3)C1)C2	
0.0014	O=C(Nc1cccc(OCCCCN2CCN(C(=O)CCl)CC2)c1)NC12CC3CC(CC(C3)C1)C2	
0.001	CS(=O)(=O)N1CCN(CCCCOc2cccc(NC(=O)NC34CC5CC(CC(C5)C3)C4)c2)CC1	solubility [2]: 2.97 mg/mL (≈ 5880 µM); AUC [3]: 333 nM·h; half-life [4]: 3.5 h; Tmax [5]: 0.5 h; Cmax [6]: 0.16 µM
